Assay results published in PubChem BioAssay AID623968 (The Scripps Research Institute Molecular Screening Center, 2012).
The source made the active and inactive calls.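 The calls were made as follows: active = compounds cutting HCV replicon RNA in liver cells with IC50 no higher than 50000 nM; inactive = the rest.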

System: Huh 7.5 HCV Rluc replicon, HCV RNA qRT-PCR, 72 h
Test: HCV replicon RNA level reduction, late-stage follow-up, orthogonal assay for HCV NS3 helicase inhibitor project, RT-PCR, Huh 7.5 Rluc replicon cells (AID 623968)
In short: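 Assay system: Huh 7.5 cells carrying an HCV Rluc replicon. Dosing: concentration series in 0.5% DMSO. Times: 72 h treatment at 37 °C. Technique: One-step TaqMan qRT-PCR of HCV 5'UTR, 1 µg total RNA input. Evaluation: IC50 from fitted curve of rRNA-normalized HCV RNA versus DMSO. Controls: DMSO vehicle reference.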

IC50	SMILES
> 25 µM (inactive)	Cc1ccc2nc(-c3ccc4nc(-c5ccc(NC(=O)c6cccc(Cl)c6)cc5)sc4c3)sc2c1S(=O)(=O)O
5 µM	Cc1ccc2nc(-c3ccc4nc(-c5ccc(NC(=O)c6cc(C(F)(F)F)cc(C(F)(F)F)c6)cc5)sc4c3)sc2c1S(=O)(=O)O
